Measured values published in ChEMBL document CHEMBL3085686, “New 7-methylguanine derivatives targeting the influenza polymerase PB2 cap-binding domain” (J Med Chem, 2013).

Key:
[1] = Inhibition of influenza A virus biotinylated GST-His-tagged H3N2 RNA polymerase PB2 cap-binding domain interaction with EDA-m7GpppA by AlphaScreen assay
[2] = Inhibition of influenza A virus His-tagged H3N2 RNA polymerase PB2 cap-binding domain interaction with EDA-m7GpppA by AlphaScreen assay
Method in brief: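 His-tagged H3N2 PB2 cap-binding domain binding a biotinylated cap analogue (Biotin-EDA-m7GpppA), read by AlphaScreen with Ni(II)-chelate beads at 7.5 µg/ml each. Compound was 11-point 1:1 serially diluted from 200 µM. Incubation at room temperature in subdued light. IC50 reported.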

Influenza A virus [3] = assay: Antiviral activity against Influenza A virus (A/Aichi/2/68(H3N2)) VR-547 infected in MDCK cells assessed as reduction in virus-induced cytopathic effect at 50 uM after 48 hrs by CellTiter-Glo assay; type: functional, Influenza A virus (A/Aichi/2/1968(H3N2)); set-up: scale not given: the % may be the effect or the level left
Influenza A virus [4] = assay: Binding affinity to influenza A virus H5N1 RNA polymerase PB2 cap-binding domain at 10 uM by biacore-based SPR analysis
Method in brief: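 Purified H5N1 PB2 cap-binding domain amine-coupled to a CM7 chip at 30 µg/ml in 10 mM phosphate pH 6.5 with 5 mM m7GTP, giving about 7000 RU. Compound injected at 10 µM final (0.5% DMSO) in Tris/EDTA/NaCl/P20/1 mM DTT running buffer at 10 µL/min. Sensorgrams were double-referenced and DMSO-corrected.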

[5] = Binding affinity to influenza A virus H5N1 RNA polymerase PB2 cap-binding domain by biacore-based SPR analysis
Method in brief: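 H5N1 PB2-CBD was immobilised by amine coupling (30 µg/ml, with 5 mM m7GTP, pH 6.5; about 7000 RU). Analyte was run over 200 µM to 1 nM in Tris/EDTA/NaCl/P20/DTT buffer with 0.5% DMSO. Data were double-referenced and DMSO-corrected. KD came from a linear curve fit.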

[6] = Inhibition of influenza A virus RNA polymerase PB2 domain-mediated cap binding

Structure (SMILES) | IC50 [1] [µM] | IC50 [2] [µM] | Activity (Influenza A virus [3]) [%] | RU (Influenza A virus [4]) | Kd [5] [µM] | IC50 [6] [µM]
C[n+]1cn(-c2ccc(C(=O)O)cc2)c2nc(N)nc([O-])c21 | ≥ 200 | 181 | – | – | – | –
NC(=O)c1cc(C(=O)Cn2cnc3c(=O)[nH]c(N)nc32)ccc1O | 141 | 49 | -0.5 | 20.4 | – | –
C[n+]1cn(C(C(=O)c2ccccc2)c2ccccc2)c2nc(N)nc([O-])c21 (stereo not given) | ≥ 200 | 42 | – | – | – | –
C[n+]1cn(CC(=O)N[C@@H](CC(=O)O)C(=O)O)c2nc(N)nc([O-])c21 | 124 | 33 | – | – | – | –
C[n+]1cn(CC(=O)N[C@H](Cc2ccccc2)C(=O)O)c2nc(N)nc([O-])c21 | ≥ 200 | 65 | – | – | – | –
C[n+]1cn(CCCCCC(=O)O)c2nc(N)nc([O-])c21 | ≥ 200 | ≥ 200 | – | – | – | –
C[n+]1cn(CC(=O)c2ccc(O)c(C(N)=O)c2)c2nc(N)nc([O-])c21 | ≥ 200 | 7.5 | -0.2 | 85.8 | 13 | –
C[n+]1cn(-c2ccccc2)c2nc(N)nc([O-])c21 | ≥ 200 | 140 | – | – | – | –
C[n+]1cn(CC(=O)O)c2nc(NCC(=O)O)nc([O-])c21 | ≥ 200 | 44 | – | – | – | –
C[n+]1cn(CC(=O)c2ccccc2)c2nc(N)nc([O-])c21 | ≥ 200 | 13.7 | -2.3 | – | – | –
C[n+]1cn(CCCC(=O)O)c2nc(NCCCC(=O)O)nc([O-])c21 | ≥ 200 | 141 | – | – | – | –
NC(=O)c1cc(C(=O)Cn2c[n+](Cc3ccccc3)c3c([O-])nc(N)nc32)ccc1O | ≥ 200 | 195 | – | – | – | –
C[n+]1cn(CCC(=O)O)c2nc(N)nc([O-])c21 | ≥ 200 | ≥ 200 | – | – | – | –
CC(=O)Nc1nc([O-])c2c(n1)n(CC(=O)c1ccc(O)c(C(N)=O)c1)c[n+]2C | ≥ 200 | 129 | – | – | – | –
C[n+]1cn(CC(=O)O)c2nc(N)nc([O-])c21 | ≥ 200 | ≥ 200 | – | – | – | –
C[n+]1cn(CCCCC(=O)O)c2nc(N)nc([O-])c21 | ≥ 200 | ≥ 200 | – | – | – | –
C[n+]1cn(CC(=O)N[C@H](CC(=O)O)C(=O)O)c2nc(N)nc([O-])c21 | ≥ 200 | 91 | – | – | – | –
C[n+]1cn(CC(=O)c2ccc(O)c(C(=O)O)c2)c2nc(N)nc([O-])c21 | 2.2 | 0.6 | – | – | – | –
Nc1nc2c(ncn2CC(=O)c2ccc(O)c(C(=O)O)c2)c(=O)[nH]1 | 4.8 | 5.6 | 1.1 | 22.6 | – | –

Structure (SMILES) | IC50 [1] [µM] | IC50 [2] [µM] | Activity (Influenza A virus [3]) [%] | RU (Influenza A virus [4]) | Kd [5] [µM] | IC50 [6] [µM]
C[n+]1cn(CC(=O)N[C@@H](Cc2ccc(O)cc2)C(=O)O)c2nc(N)nc([O-])c21 | ≥ 200 | 80 | – | – | – | –
CC[n+]1cn(CC(=O)c2ccc(O)c(C(N)=O)c2)c2nc(N)nc([O-])c21 | ≥ 200 | 3.6 | 0.3 | – | – | –
C=CC[n+]1cn(CC(=O)c2ccc(O)c(C(N)=O)c2)c2nc(N)nc([O-])c21 | ≥ 200 | 60 | 0 | – | – | –
C[n+]1cn(CC(=O)N[C@@H](Cc2ccccc2)C(=O)O)c2nc(N)nc([O-])c21 | ≥ 200 | 88 | – | – | – | –
CC(=O)Nc1nc([O-])c2c(n1)n(CC(=O)O)c[n+]2C | ≥ 200 | ≥ 200 | – | – | – | –
Nc1nc2c(c(=O)[nH]1)[n+](Cc1ccccc1)cn2CCCCO | ≥ 200 | ≥ 200 | – | – | – | 45
C[n+]1cn(CC(=O)c2ccc3ccccc3c2)c2nc(N)nc([O-])c21 | ≥ 200 | 7.6 | -3.2 | – | – | –
C[n+]1cn(CC(=O)N[C@H](Cc2ccccc2)C(=O)O)c2nc(NCCCCC(=O)O)nc([O-])c21 | ≥ 200 | 53 | – | – | – | –
C[n+]1cn(CC(=O)N[C@@H](CCC(=O)O)C(=O)O)c2nc(N)nc([O-])c21 | ≥ 200 | 45 | -1.8 | 13.8 | – | –
C[n+]1cn(CCCC(=O)O)c2nc(N)nc([O-])c21 | ≥ 200 | ≥ 200 | – | – | – | –
COc1ccc(-n2c[n+](C)c3c([O-])nc(N)nc32)cc1OC | ≥ 200 | 50 | – | – | – | –
C[n+]1cn(CCCCC(=O)O)c2nc(NCCCCC(=O)O)nc([O-])c21 | ≥ 200 | 5.3 | -3.3 | 17.5 | – | –
C[n+]1cn(CC(=O)Nc2cc(C(=O)O)cc(C(=O)O)c2)c2nc(N)nc([O-])c21 | ≥ 200 | ≥ 200 | – | – | – | –
C[n+]1cn(CC(=O)c2ccc3c(c2)NC(=O)CO3)c2nc(N)nc([O-])c21 | ≥ 200 | 23 | – | – | – | –
C[n+]1cn(CC(=O)NCC(=O)O)c2nc(N)nc([O-])c21 | ≥ 200 | ≥ 200 | – | – | – | –
C[n+]1cn(-c2cccc(C(=O)O)c2)c2nc(N)nc([O-])c21 | ≥ 200 | 44 | – | – | – | –
C[n+]1cn(CC(=O)O)c2nc(NCCCCC(=O)O)nc([O-])c21 | ≥ 200 | 95 | – | – | – | –
CC(C(=O)c1ccccc1)n1c[n+](C)c2c([O-])nc(N)nc21 (stereo not given) | ≥ 200 | 65 | – | – | – | –
